Measurements from ChEMBL document CHEMBL1123113, “"Reverse" and "symmetrical" analogues of actinomycin D: metabolic activation and in vitro and in vivo tumor growth inhibitory activities” (J Med Chem, 1985).

Assays:
CCRF-CEM = assay: Inhibitory dose required for the inhibition of human lymphoblastic leukemia cells(CCRF-CEM); assay type: functional; conditions: read-out: ID50 (the source's name)
Mus musculus [1] = assay: Antitumor activity against P388 leukemia cells in terms of percentage increase in life span in mice at an optimal dose of 375 ug/kg administered ip; assay type: functional
Mus musculus [2] = assay: In vivo antitumor activity was determined against B16 melanoma in mice as number of mice survived after administration of 300 ug/Kg dose of compound; Value represented as no of survivors/ treated = 5/9; assay type: functional
Mus musculus [3] = species on record: Mus musculus; assay: Dose providing an increase in the life span of 45% over control in P388 tumor bearing mice; assay type: functional; conditions: read-out: MED
Method in brief: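 MED is the ip dose in mg/kg, given on days 1, 5 and 9 starting 1 day after implantation, that gives a 45% increase in life span over control in P388-bearing mice. It was derived from plotted log-dose response data.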

Mus musculus [4] = assay: In vivo antitumor activity was determined against P388 leukemia mice as number of mice survived after administration of 375 ug/Kg dose of compound; Value represented as no of survivors/ treated = 4/8; assay type: functional
Mus musculus [5] = assay: Antitumor activity against P388 leukemia cells in terms of median survival time of mice at an optimal dose of 375 ug/kg administered ip; assay type: functional
Mus musculus [6] = assay: Antitumor activity against B16 melanoma in terms of median survival time of mice at an optimal dose of 300 ug/kg administered ip; assay type: functional
Mus musculus [7] = assay: Antitumor activity against B16 melanoma in terms of percentage increase in life span in mice at an optimal dose of 300 ug/kg administered ip; assay type: functional
Mus musculus [8] = assay: Antitumor activity against P388 leukemia cells in terms of median survival time of mice at an optimal dose of 1000 ug/kg administered ip; assay type: functional
Mus musculus [9] = assay: In vivo antitumor activity was determined against P388 (adriamycin sensitive tumors) as number of mice survived after administration of 0.3-1.8 mg/kg, ip dose of compound; Value represented as no of survivors/ treated = 4/8; assay type: functional
Mus musculus [10] = assay: In vivo antitumor activity was determined against B16 melanoma mice as number of mice survived after administration of 900 ug/Kg dose of compound; Value represented as no of survivors/ treated = 2/9
Mus musculus [11] = assay: In vivo antitumor activity was determined against P388 leukemia mice as number of mice survived after administration of 1000 ug/Kg dose of compound; Value represented as no of survivors/ treated = 2/8; assay type: functional
Mus musculus [12] = assay: Antitumor activity against P388 leukemia cells in terms of percentage increase in life span in mice at an optimal dose of 1000 ug/kg administered ip; assay type: functional
Mus musculus [13] = assay: Antitumor activity against B16 melanoma in terms of percentage increase in life span in mice at an optimal dose of 900 ug/kg administered ip; assay type: functional
Mus musculus [14] = assay: Antitumor activity against B16 melanoma in terms of median survival time of mice at an optimal dose of 900 ug/kg administered ip; assay type: functional
Rattus norvegicus [15] = species on record: Rattus norvegicus; assay: (§1) Compound tested for NADPH oxidation in rat hepatic mycrosomal incubation; assay type: functional
Method in brief: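 Phenobarbital-induced rat liver microsomes (300 µg), 37 °C, no epinephrine; NADPH 0.4 mM added to sample cuvette only. A340 followed; % oxidation = (1 − A340/A'340)×100 vs cuvette not activated by microsomes; % stimulation = (drug rate − basal rate)/basal rate ×100. Drugs in 150 mM KCl-50 mM Tris pH 7.4; triplicate analyses, mean ± standard error.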

Rattus norvegicus [16] = species on record: Rattus norvegicus; assay: (§2) Compound tested for adrenochrome formation in rat hepatic mycrosomal incubation; assay type: functional
Method in brief: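 Superoxide read as adrenochrome from epinephrine (in 0.01 N HCl) with phenobarbital-induced rat liver microsomes (300 µg) at 37 °C; NADPH 0.4 mM added to sample cuvette after 1 min. Rate at 480 nm (ε 4.02 mM-1 cm-1); drug ≤100 µM in 150 mM KCl-50 mM Tris pH 7.4; % stimulation over basal rate; triplicate, mean ± standard error.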

Mus musculus [17] = assay: Antitumor activity against P388 leukemia cells in terms of median survival time of mice at an optimal dose of 450 ug/kg administered ip; assay type: functional
Mus musculus [18] = species on record: Mus musculus; assay: Antitumor activity against B16 melanoma in terms of percentage increase in life span in mice after 65 days; assay type: functional
Mus musculus [19] = assay: Antitumor activity against P388 leukemia cells in terms of percentage increase in life span in mice at an optimal dose of 450 ug/kg administered ip; assay type: functional
Mus musculus [20] = assay: In vivo antitumor activity was determined against B16 melanoma in mice as number of mice survived after administration of 300 ug/Kg dose of compound; Value represented as no of survivors/ treated = 3/9; assay type: functional
Mus musculus [21] = assay: In vivo antitumor activity was determined against P388 leukemia mice as number of mice survived after administration of 450 ug/Kg dose of compound; Value represented as no of survivors/ treated = 3/8; assay type: functional
Rattus norvegicus [22] = species on record: Rattus norvegicus; assay: as §1; assay type: functional; remark: listed apart in the source
Method in brief: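 Phenobarbital-induced male Sprague-Dawley rat liver microsomes were placed in both cuvettes, without epinephrine. NADPH 0.4 mM was added to the sample side only, and absorbance was read at 340 nm. Percent stimulation = (drug rate − basal)/basal × 100. Values are the average ± standard errors of triplicates.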

Rattus norvegicus [23] = species on record: Rattus norvegicus; assay: as §2; assay type: functional; remark: listed apart in the source
Method in brief: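 Adrenochrome assay for superoxide: epinephrine in 0.01 N HCl plus 300 µg of phenobarbital-induced rat liver microsomes at 37 °C. NADPH 0.4 mM was added to the sample side 1 min later, and the rate was read at 480 nm (ε 4.02 mM−1 cm−1). Drugs were at ≤100 µM, made in 150 mM KCl–50 mM Tris, pH 7.4. Percent stimulation is over basal rate, in triplicate.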

Mus musculus [24] = assay: In vivo antitumor activity was determined against P388 leukemia mice as number of mice survived after administration of 600 ug/Kg dose of compound; Value represented as no of survivors/ treated = 4/8; assay type: functional
Mus musculus [25] = assay: Antitumor activity against P388 leukemia cells in terms of median survival time of mice at an optimal dose of 600 ug/kg administered ip; assay type: functional
Mus musculus [26] = assay: Antitumor activity against P388 leukemia cells in terms of percentage increase in life span in mice at an optimal dose of 600 ug/kg administered ip; assay type: functional
Mus musculus [27] = assay: In vivo antitumor activity was determined against B16 melanoma mice as number of mice survived after administration of 300 ug/Kg dose of compound; Value represented as no of survivors/ treated = 4/9; assay type: functional
P388 [28] = assay: Inhibition of DNA synthesis was measured as the concentration required to cause 50% reduction (in 1h) in methyl [3H]thymidine incorporation into acid precipitable material using P388 cells; assay type: functional, cell-based; conditions: Mus musculus
P388 [29] = assay: Inhibition of RNA synthesis was measured as the concentration required to cause 50% reduction (in 1h) in 2-[14C]uridine incorporation into acid precipitable material using P388 cells; assay type: functional, cell-based; conditions: Mus musculus, P388, 1 h

For `Cc1c2oc3c(C)c4oc(-c5ccccc5)nc4c(C(=O)N[C@@H]4C(=O)N[C@H](C(C)C)C(=O)N5CCC[C@H]5C(=O)N(C)CC(=O)N(C)[C@@H](C(C)C)C(=O)O[C@@H]4C)c3nc-2c(C(=O)N[C@@H]2C(=O)N[C@H](C(C)C)C(=O)N3CCC[C@H]3C(=O)N(C)CC(=O)N(C)[C@@H](C(C)C)C(=O)O[C@@H]2C)c(N)c1=O`, the IC50 (CCRF-CEM) was 30 nM, the ILS at 0.375 mg/kg (Mus musculus [1]) was 382% and the Survivors (Mus musculus [2]) was 5. For the same compound, the minimal effective dose (Mus musculus [3]) was 0.03 mg/kg, the Survivors (Mus musculus [4]) was 4 and the MST (Mus musculus [5]) was 52 days. It also gave an MST (Mus musculus [6]) of 59 days and an ILS at 0.3 mg/kg (Mus musculus [7]) of 103%.
With `Cc1c2oc3c(C)c4oc(-c5ccccc5)nc4c(C(=O)N[C@@H]4C(=O)N[C@H](C(C)C)C(=O)N5CCC[C@H]5C(=O)N(C)CC(=O)N(C)[C@@H](C(C)C)C(=O)O[C@@H]4C)c3nc-2c(C(=O)N[C@@H]2C(=O)N[C@H](C(C)C)C(=O)N3CCC[C@H]3C(=O)N(C)CC(=O)N(C)[C@@H](C(C)C)C(=O)O[C@@H]2C)cc1=O` the MST (Mus musculus [8]) was 31.5 days, the Survivors (Mus musculus [9]) was 4 and the IC50 (CCRF-CEM) was 500 nM. The Survivors (Mus musculus [10]) was 2, the Survivors (Mus musculus [11]) was 2 and the “ILS (Sur)” value (Mus musculus [12]) was 186%. It also gave an ILS at 0.9 mg/kg (Mus musculus [13]) of 55%, a minimal effective dose (Mus musculus [3]) of 0.2 mg/kg and an MST (Mus musculus [14]) of 45 days.
In the case of `Cc1nc2c(C(=O)N[C@@H]3C(=O)N[C@H](C(C)C)C(=O)N4CCC[C@H]4C(=O)N(C)CC(=O)N(C)[C@@H](C(C)C)C(=O)O[C@@H]3C)c3nc4c(C(=O)N[C@@H]5C(=O)N[C@H](C(C)C)C(=O)N6CCC[C@H]6C(=O)N(C)CC(=O)N(C)[C@@H](C(C)C)C(=O)O[C@@H]5C)c(N)c(=O)c(C)c-4oc3c(C)c2o1` [listing 1 of 2 here], the NADPH oxidation (Rattus norvegicus [15]) is reported as 21.3 nM min-1 (mg of protein)-1, the adrenochrome formation (Rattus norvegicus [16]) is reported as 6.04 nM min-1 (mg of protein)-1 and the IC50 (CCRF-CEM) is reported as 110 nM. For the same compound, the MST (Mus musculus [17]) was 42.5 days, the ILS (Mus musculus [18]) was 90% and the ILS at 0.45 mg/kg (Mus musculus [19]) was 277%. It also gave a Survivors (Mus musculus [20]) of 3, an MST (Mus musculus [6]) of 55 days and a Survivors (Mus musculus [21]) of 3.
In the case of `Cc1c2oc3c(C)c(O)c(N)c(C(=O)N[C@@H]4C(=O)N[C@H](C(C)C)C(=O)N5CCC[C@H]5C(=O)N(C)CC(=O)N(C)[C@@H](C(C)C)C(=O)O[C@@H]4C)c3nc-2c(C(=O)N[C@@H]2C(=O)N[C@H](C(C)C)C(=O)N3CCC[C@H]3C(=O)N(C)CC(=O)N(C)[C@@H](C(C)C)C(=O)O[C@@H]2C)c(N)c1=O`, the NADPH oxidation (Rattus norvegicus [22]) is reported as 64.3 nM min-1 (mg of protein)-1, the IC50 (CCRF-CEM) is reported as 30 nM and the minimal effective dose (Mus musculus [3]) is reported as 0.025 mg/kg. For the same compound, the adrenochrome formation (Rattus norvegicus [23]) was 19.3 nM min-1 (mg of protein)-1, the Survivors (Mus musculus [24]) was 4 and the MST (Mus musculus [25]) was 52 days. The ILS at 0.6 mg/kg (Mus musculus [26]) was 382%, the Survivors (Mus musculus [27]) was 4 and the MST (Mus musculus [6]) was 57 days. The ILS at 0.3 mg/kg (Mus musculus [7]) was 96%.
Compound `Cc1nc2c(C(=O)N[C@@H]3C(=O)N[C@H](C(C)C)C(=O)N4CCC[C@H]4C(=O)N(C)CC(=O)N(C)[C@@H](C(C)C)C(=O)O[C@@H]3C)c3nc4c(C(=O)N[C@@H]5C(=O)N[C@H](C(C)C)C(=O)N6CCC[C@H]6C(=O)N(C)CC(=O)N(C)[C@@H](C(C)C)C(=O)O[C@@H]5C)c(N)c(=O)c(C)c-4oc3c(C)c2o1` [listing 2 of 2 here] has an IC50 (P388 [28]) of 1010 nM and an IC50 (P388 [29]) of 90 nM.
